Data set [1] is described as follows: Antineuroinflammatory activity in mouse BV2 cells assessed as inhibition of LPS-stimulated nitric oxide production preincubated for 4 hrs followed by LPS challenge measured after 24 hrs by Griess assay. The class given is functional, cell-based. Conditions: BV-2. Summed up: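 BV-2 mouse microglia (ATCC) kept in DMEM with 1800 mg/L NaHCO3, 10% FBS and penicillin/streptomycin at 37 °C, 5% CO2. Cells were pretreated 4 h with 3.125–100 μM, then LPS 1 μg/mL for 24 h. Supernatant nitrite was measured by Griess reagent at 540 nm against a NaNO2 standard curve. IC50 is the concentration giving 50% inhibition; mean ± SD of three independent experiments.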

Data set [2] is described as follows: Cytotoxicity against mouse BV2 cells assessed as cell viability at 50 uM by MTT assay relative to control. The class given is cell-based, BV-2. Conditions: read-out: Activity. In a few lines: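 MTT colorimetric read-out on BV-2 microglia in DMEM/10% FBS at 37 °C, 5% CO2, after treatment at 50 μM. Viability is expressed as percent of untreated control cells; mean ± SD.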
For orientation: Tetrazolium assays rely on reduction of a dye to a coloured formazan, in cell work by metabolically active cells.

This is an account of results in ChEMBL document CHEMBL3593214, “ent-Abietane-Type and Related Seco-/Nor-diterpenoids from the Rare Chloranthaceae Plant Chloranthus sessilifolius and Their Antineuroinflammatory Activities” (J Nat Prod, 2015).

What is called IC50 is the concentration needed to halve the response being measured.

Regarding `CC(C)C1=CC(=O)[C@@]2(CC1)OC(=O)C[C@@H]1C(C)(C)[C@H](O)CC[C@]12C`, the IC50 in data set [1] was more than 100 µM.

Take `CC1(C)[C@H](O)CC[C@@]2(C)[C@@H]3CCC(=O)C=C3[C@H](O)C[C@H]12`: in data set [1], the IC50 was more than 100 µM.

For `CC(C)[C@@]1(O)C=C2C(=O)C[C@@H]3C(C)(C)[C@H](O)CC[C@@]3(C)[C@@H]2C[C@H]1O`, in data set [1], the IC50 is 37.7 µM. Further, in data set [2], the viability at 50 µM turned out to be 98.4%.

As to `CC(C)C(=O)CC[C@@H]1C(C=O)=C[C@@H](O)[C@@H]2C(C)(C)[C@H](O)CC[C@@]12C`, the IC50 in data set [1] is more than 100 µM.

Turning to `CNC(=N)NCCC[C@H](N)C(=O)O` [TILARGININE], the IC50 in data set [1] turned out to be 14.4 µM. Moreover, in data set [2], the viability at 50 µM was 98.5%.

For the molecule `CC1(C)[C@H](O)CC[C@@]2(C)[C@@H]3CC[C@@](O)(C(C)(C)O)C=C3C(=O)C[C@H]12`, the IC50 in data set [1] is more than 100 µM.

Take `CC1(C)[C@H](O)CC[C@@]2(C)[C@@H]3CCC(=O)C=C3[C@@H](O)C[C@H]12`: in data set [1], the IC50 was more than 100 µM.

With `CC(C)[C@]1(O)C=C2C(=O)C[C@@H]3C(C)(C)[C@H](O)CC[C@@]3(C)[C@@H]2CC1`, the 50% inhibitory concentration (IC50) in data set [1] was more than 100 µM.

Regarding `CC(C)[C@]1(O)C=C2C(=O)C=C3C(C)(C)[C@H](O)CC[C@@]3(C)[C@@H]2CC1`, in data set [1], the 50% inhibitory concentration (IC50) was more than 100 µM.

For the molecule `CO[C@]1(C(C)C)C=C2C(=O)C[C@@H]3C(C)(C)[C@H](O)CC[C@@]3(C)[C@@H]2CC1`, the IC50 in data set [1] was found to be 8.3 µM. Further, the viability at 50 µM in data set [2] worked out at 96.7%.

For the molecule `CC(C)c1ccc2c(c1)[C@H](O)C[C@@H]1C(C)(C)[C@H](O)CC[C@@]21C`, the IC50 in data set [1] was determined as 43.9 µM. In data set [2], the viability at 50 µM is 94.7%.

`CC(C)(O)c1ccc2c(c1)CC[C@@H]1C(C)(C)[C@H](O)CC[C@@]21C`: in data set [1], the IC50 is 17.8 µM. In data set [2], the viability at 50 µM was found to be 95.4%.

On to `CC(C)C(=O)CC[C@@H]1CC(=O)C[C@@H]2C(C)(C)[C@H](O)CC[C@@]12C`, for which the concentration for half-maximal inhibition (IC50) in data set [1] was more than 100 µM.

Turning to `CC(C)(O)c1ccc2c(c1)C(=O)C=C1C(C)(C)[C@H](O)CC[C@]12C`, in data set [1], the IC50 was more than 100 µM.

On to `CC(C)[C@@]1(O)C=C2C(=O)C[C@@H]3[C@@](C)(CO)CCC[C@@]3(C)[C@@H]2CC1`, for which the IC50 in data set [1] was determined as 7.4 µM. For the same molecule, in data set [2], the viability at 50 µM came out at 96.8%.

For `CC(C)C(=O)[C@H]1C[C@@H]2C(=CC[C@@H]3C(C)(C)[C@H](O)CC[C@@]23C)[C@H]1O`, in data set [1], the IC50 was more than 100 µM.

Consider `CC(C)C(=O)[C@@H]1C[C@@H]2C(=CC[C@@H]3C(C)(C)[C@H](O)CC[C@@]23C)[C@H]1O`, for which the IC50 in data set [1] was more than 100 µM.
